MIN6 prolif-1: MIN6 beta-cell proliferation induction; MIN6 cells proliferation, ATPlite luminescence, 48 h; cells starved in 0.2% serum; 100% = growth in 10% serum; proliferation, % at 10 µM; 330,000 compounds, 0.29% hits;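 active = compounds whose signal lies at least 3.5 SD above the mean of all wells on their plate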
FLuc inh counter: Photinus pyralis luciferase inhibition counter-screen; P08659; ATPLite firefly luciferase biochemical luminescence, 10 min; inhibition, % at 10 µM; 200,000 compounds, 1.5% hits; AID 1006;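 active = inhibition above about 50% when tested at 10 µM, limit read from the data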
Target sequence (P08659 whole entry, looked up): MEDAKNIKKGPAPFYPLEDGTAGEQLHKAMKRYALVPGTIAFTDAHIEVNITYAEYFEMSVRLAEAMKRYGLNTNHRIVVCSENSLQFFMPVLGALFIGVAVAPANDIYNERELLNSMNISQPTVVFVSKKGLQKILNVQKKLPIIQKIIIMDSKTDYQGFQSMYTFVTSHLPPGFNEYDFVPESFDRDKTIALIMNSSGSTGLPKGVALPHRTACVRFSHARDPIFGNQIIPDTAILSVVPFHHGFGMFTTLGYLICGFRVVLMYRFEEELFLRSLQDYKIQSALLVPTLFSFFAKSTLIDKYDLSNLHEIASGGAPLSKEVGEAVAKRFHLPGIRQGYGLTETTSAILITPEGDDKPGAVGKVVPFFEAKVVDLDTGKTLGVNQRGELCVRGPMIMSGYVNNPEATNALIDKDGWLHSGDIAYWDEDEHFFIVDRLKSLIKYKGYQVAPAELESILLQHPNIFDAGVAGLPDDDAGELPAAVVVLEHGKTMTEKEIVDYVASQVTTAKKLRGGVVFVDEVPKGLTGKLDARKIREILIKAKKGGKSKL
PPC-1+TRAIL kill: kills PPC-1 cancer cells in the presence of TRAIL; PPC-1 cells + TRAIL, ATPLite viability luminescence; cell killing (% activity), % at 4 µM or 5 µM; 220,000 compounds, 0.41% hits;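 active = cell killing above 50% in the first pass at 4 µM, then a duplicate retest at 5 µM averaging 50% or more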
FLuc act counter: affects firefly luciferase, flagging false hits in luciferase stimulation screens; 200,000 tested, under 10 active; AID 1027; activation factor at 10 µM; ATPlite luciferase biochemical, luminescence, 10 min; 0 = ATP-free wells, 1 = DMSO control;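 active = luciferase activation factor, scaled between plate controls, of at least 2 with compound at 10 µM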
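Assay system: Luciferase/luciferin detection reagent, cell-free biochemical luciferase assay / Read-out: luciferase activation / Benchmarks: No-ATP low control, compound-free enzyme-plus-ATP high control / Medium: PBS buffer for ATP / Detection: luminescence measurement of luciferase light output / Schedule: 10 min at ambient temperature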
hiPSC survival: hiPSC single-cell survival enhancement; ATPlite luminescence; 100% = ROCK inhibitor wells, 0% = DMSO; survival enhancement, % at 20 µM; 360,000 compounds, 0.044% hits; in the data active = survival enhancement above about 18%;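 also: cells exposed to compounds for 16 hours before the ATP read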
C8 TRAIL sens: sensitizes caspase-8 expressing cells to TRAIL; NB7+C8 cells + TRAIL, ATPlite viability luminescence; inhibition (viability loss, TRAIL sensitization), % at 10 µM; 360,000 compounds, 1% hits; AID 624354;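 active = compounds causing at least 50% loss of cell viability in the single-dose screen, relative to plate controls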
MIN6 prolif-2: confirmation of inducers of beta-cell replication in MIN6 cells; shares compounds with MIN6 prolif-1; MIN6 beta-cell proliferation, ATPlite luminescence, 48 h; cells kept in 0.2% serum; scaled between 0.2% and 10% serum; proliferation increase, % at 50 µM; 920 tested, under 10 active; AID 463095;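 active = proliferation increase above 40% at any of the four tested concentrations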
A number is an active result; . = inactive; / = no result given. In the library only some 1.8% were active in any assay of this set; here they are far more common.

SMILES | MIN6 prolif-1 | FLuc inh counter | PPC-1+TRAIL kill | FLuc act counter | hiPSC survival | C8 TRAIL sens | MIN6 prolif-2
O=C(O)CCc1ccc(-c2ccc(Cl)cc2)n1CC(=O)O | 5.8 | . | . | . | . | . | .
CCOC(=O)c1cc[nH]c1CC(=O)NC | 8.5 | / | . | / | . | . | .
O=C(CSc1nnc(-c2ccc(O)cc2)o1)Nc1ccccc1 | . | / | / | / | . | . | /
C[C@@H](O)C1NC(=O)[C@H](CCCCN)NC(=O)c2cc([N+](=O)[O-])cc(F)c2NCCCC[C@@H](C(N)=O)NC1=O (some centres undefined) | 9.7 | . | . | . | . | . | .
O=C(c1ccc(-c2cc(Cl)ccc2Cl)o1)N1CCOCC1 | . | . | / | . | . | . | /
COc1ccc(CC(=O)NNS(=O)(=O)c2ccc([N+](=O)[O-])cc2)cc1OC | . | / | / | / | . | . | /
C=CCn1c(N2CCN(c3ccc(OC)cc3)CC2)nc2c1c(=O)n(C)c(=O)n2C | 8.3 | . | . | . | . | . | .
CCOC(=O)c1nn(-c2ccc(Cl)cc2)cc1O | . | / | . | / | . | . | /
CN(C)/C=N/c1c(C#N)cnn1-c1ncnc2sc(-c3ccccc3)cc12 | 12 | . | . | . | . | . | .
COc1ccc(Nc2nnc(-c3ccccc3)c3ccccc23)cc1C(=O)N1CCCCC1 | . | . | . | . | . | . | /
Cc1ccc(C(=O)NCCN2CCOCC2)c(Cl)c1 | 6.0 | / | / | / | . | . | .
Brc1cccc(-c2nnc(SCc3ccon3)n2-c2ccccc2)c1 | 12 | . | . | . | . | . | .
Cc1ccc(C(=O)N/C(=C/c2cccnc2)C(=O)NCc2ccco2)cc1 | 4.7 | . | . | . | . | . | .
CCN(C(=O)CSc1nc2ccc(Cl)cc2[nH]1)C1CCS(=O)(=O)C1 (centres undefined) | . | / | / | / | . | . | /
COc1cc(CC(=O)Nc2sc3c(c2C(N)=O)CCCC3)cc(OC)c1OC | . | / | / | / | . | . | /
OC(c1ccccc1)(c1ccccc1)c1ncc[nH]1 | . | / | / | / | . | . | /
COc1ccc(CN(CC(O)COc2cccc3[nH]cc(C)c23)C(C)(C)C)cc1 (centres undefined) | . | / | / | / | . | . | /
Cc1nc(N2CCOCC2)nc(N2CCCCC2C)c1[N+](=O)[O-] (centres undefined) | 8.1 | / | . | / | . | . | .
CC1Cc2nc(SCC(=O)OCc3ccccc3)n(C)c(=O)c2S1 (centres undefined) | 15 | . | . | . | . | . | .
C=CCOn1c(=O)c(-c2ccc(Br)cc2)[n+]([O-])c2ccccc21 | 8.9 | / | / | / | . | . | .
CCOC(=O)c1c(C)[nH]c(C)c1C(=O)COC(=O)c1cccc(S(=O)(=O)NC)c1 | 11 | . | . | . | . | . | .
CC(=O)N1N=C(c2ccc(Cl)cc2)OC12CCCC2 | 7.3 | / | . | / | . | . | .
Cc1nc(N)c(C#N)c(-c2cccnc2)c1C | 9.6 | . | . | . | . | . | .
O=C(Cn1cc2c(n1)CCCCC2)NCc1ccccn1 | 12 | . | . | . | . | . | .
CCNC(=O)N(C)C[C@H]1N[C@@](Cc2ccccc2)(C(=O)OC)[C@H]2C(=O)N(C)C(=O)[C@@H]12 | . | / | / | / | . | . | /
SMILES | MIN6 prolif-1 | FLuc inh counter | PPC-1+TRAIL kill | FLuc act counter | hiPSC survival | C8 TRAIL sens | MIN6 prolif-2
Cc1ccc(NC(=O)CN(c2ccccc2F)S(C)(=O)=O)cc1 | 5.1 | . | . | . | . | . | .
CNC(=O)c1c(NC(=O)c2ccc(S(=O)(=O)N(C)c3ccccc3)cc2)sc2c1CCN(C(C)C)C2 | . | / | / | / | / | / | /
Cc1cc(C)c(C#N)c(SCc2nnc(-c3ccccc3[N+](=O)[O-])o2)n1 | . | . | . | . | . | . | /
CCCCOC(=O)c1ccc(NC(=O)COC(=O)C2CC2C)cc1 (centres undefined) | / | / | / | / | . | . | /
CC(=O)Nc1ccc2c(c1)Cc1c-2cc(Cl)c(NC(C)=O)c1Cl | / | / | / | / | . | . | /
CN1CCN(NC(=O)c2cc(-c3cccc(Cl)c3)nc3ccccc23)CC1 | . | . | . | . | . | . | /
CCOc1ccccc1NC(=O)N1CCC(NC(=O)c2ccccc2C)CC1 | 7.8 | . | . | . | . | . | .
O=C(CN(c1ccccc1)S(=O)(=O)c1ccccc1[N+](=O)[O-])Nc1cccnc1 | 5.5 | / | / | / | . | . | .
COc1ccc(C(CNc2ccc(S(=O)(=O)N3CCN(C)CC3)cc2[N+](=O)[O-])N(C)C)cc1 (centres undefined) | . | / | / | / | . | . | /
O=S(=O)(Oc1ccccc1)c1ccc(Cl)c(Cl)c1 | / | / | / | / | . | . | /
O=C1CSC(c2ccc(Cl)cc2)N1Nc1nc(N2CCOCC2)nc(N2CCOCC2)n1 (centres undefined) | 9.7 | . | . | . | . | . | .
CCN(CC)CCN=c1c(C)nc(C#N)c(N)n1O | / | / | / | / | . | . | /
CCN1CCN(c2sc(S(C)(=O)=O)nc2S(=O)(=O)c2ccc(C)cc2)CC1 | 16 | / | / | / | . | . | .
O=C1OC(Nc2ccc3c(c2)OCO3)c2ccccc21 (centres undefined) | 5.0 | . | . | . | . | . | .
O=C1OC(C(Cl)(Cl)Cl)Nc2ccccc21 (centres undefined) | / | / | / | / | . | . | /
COc1ccc(N=C2S/C(=C\c3ccc(OCC(=O)O)cc3)C(=O)N2CCc2c[nH]c3ccccc23)cc1 | . | . | . | . | . | . | /
COC(=O)N[C@H](CC(C)=O)c1ccccc1 | 12 | . | . | . | / | / | .
CC(C)CCNC(=O)c1onc(CSc2ccc(Cl)cc2)c1C(=O)NCCC(C)C | . | / | . | / | . | . | /
Cc1ccc(S(=O)(=O)Nc2cc(S(=O)(=O)N3CCOCC3)ccc2NCC2CCCO2)cc1 (centres undefined) | 15 | / | / | / | . | . | .
CC(=O)N1CCN(S(=O)(=O)c2cccc(C(=O)OCC(=O)NCc3ccccc3Cl)c2)CC1 | / | / | / | / | . | . | /
CCn1cnc2cc(NCc3cccs3)ccc21 | . | . | . | . | . | . | /
O=C(NC1CCOC1=O)c1ccccc1 (centres undefined) | / | / | / | / | . | . | /
O=C(CN1CCCC1)Nc1c(C(=O)C2CC2)oc2ccccc12 | 7.1 | / | . | / | . | . | .
O=C1CCC(C(=O)N2CCSCC2)CN1Cc1ccc(Cl)cc1 (centres undefined) | 27 | / | / | / | . | . | .
O=C(Nc1nc(-c2cccs2)cs1)c1ccc([N+](=O)[O-])o1 | . | / | / | / | . | . | /
SMILES | MIN6 prolif-1 | FLuc inh counter | PPC-1+TRAIL kill | FLuc act counter | hiPSC survival | C8 TRAIL sens | MIN6 prolif-2
O=C(CSC(=S)N1CCSCC1)c1ccc(Cl)cc1 | . | . | . | . | . | . | /
O=C(c1ccc(Cl)nc1)c1cccs1 | . | / | . | / | / | / | /
CN1CCN(c2nc(C#N)cc(-c3ccccc3)n2)CC1 | 9.8 | . | . | . | . | . | .
CC(C)CC1=NC(C(F)(F)F)(C(F)(F)F)c2c(n(CC(C)C)c(=O)[nH]c2=O)N1 | 6.6 | . | . | . | . | . | .
CC1(C)CC2CC(C)(CN2C(=O)COC(=O)c2cccc([N+](=O)[O-])c2)C1 (centres undefined) | 7.4 | / | / | / | . | . | .
CC1(C)N=C(N)NC(=NCCCOc2ccc([N+](=O)[O-])cc2)N1 | / | / | / | / | . | . | /
COc1ccc(C(C)(NC(C)=O)c2nc(/C=C/c3ccccc3)cs2)cc1 (centres undefined) | / | / | / | / | . | . | /
Oc1ccccc1C1=NC(c2ccccc2)NC(c2ccccc2)C1 (centres undefined) | / | / | / | / | . | . | /
